These results are taken from ChEMBL document CHEMBL3769381 (J Med Chem, 2016).

Experiment [1] concerns the target T1, Adenosine receptor A2b (Homo sapiens) (UniProt P29275).
T1 sequence (whole entry): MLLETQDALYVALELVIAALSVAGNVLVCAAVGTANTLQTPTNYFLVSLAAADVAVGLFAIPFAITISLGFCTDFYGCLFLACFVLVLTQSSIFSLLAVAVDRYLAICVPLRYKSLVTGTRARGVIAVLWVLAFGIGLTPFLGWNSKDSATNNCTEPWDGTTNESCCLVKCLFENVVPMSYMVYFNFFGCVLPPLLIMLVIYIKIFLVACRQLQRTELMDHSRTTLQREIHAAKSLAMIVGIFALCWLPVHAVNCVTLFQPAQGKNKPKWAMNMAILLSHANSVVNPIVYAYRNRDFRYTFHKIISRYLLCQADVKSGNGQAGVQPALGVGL

The target of experiment [2] is T2, Adenosine receptor A2a (Homo sapiens, UniProt P29274).
For experiment [3], the target named is T3, Adenosine receptor A1 (Homo sapiens) (UniProt P30542).
T3 sequence (whole entry): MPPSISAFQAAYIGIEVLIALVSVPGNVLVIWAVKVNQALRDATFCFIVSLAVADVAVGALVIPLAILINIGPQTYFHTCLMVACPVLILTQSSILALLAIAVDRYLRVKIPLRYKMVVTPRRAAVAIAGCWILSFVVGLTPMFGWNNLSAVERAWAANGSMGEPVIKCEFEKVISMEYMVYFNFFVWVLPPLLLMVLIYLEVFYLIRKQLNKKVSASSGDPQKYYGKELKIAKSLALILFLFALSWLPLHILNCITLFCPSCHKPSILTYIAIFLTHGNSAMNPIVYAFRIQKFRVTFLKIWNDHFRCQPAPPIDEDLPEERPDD

Experiment [4] addresses T1, Adenosine receptor A2b (Homo sapiens). In words: Binding affinity to human Adenosine A2B receptor expressed in yeast cells coexpressed with GPA1/Galphas. The experiment is classed as cell-based. In a few lines: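 pKA is derived by non-linear regression of the operational model of agonism applied to 16 h yeast FUS1-lacZ concentration-response data, with A2BR coupled to the GPA1/Gαs chimera.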

Experiment [5] concerns the target T4, Adenosine receptor A3 (Homo sapiens, UniProt P0DMS8).
T4 sequence (P0DMS8 whole entry): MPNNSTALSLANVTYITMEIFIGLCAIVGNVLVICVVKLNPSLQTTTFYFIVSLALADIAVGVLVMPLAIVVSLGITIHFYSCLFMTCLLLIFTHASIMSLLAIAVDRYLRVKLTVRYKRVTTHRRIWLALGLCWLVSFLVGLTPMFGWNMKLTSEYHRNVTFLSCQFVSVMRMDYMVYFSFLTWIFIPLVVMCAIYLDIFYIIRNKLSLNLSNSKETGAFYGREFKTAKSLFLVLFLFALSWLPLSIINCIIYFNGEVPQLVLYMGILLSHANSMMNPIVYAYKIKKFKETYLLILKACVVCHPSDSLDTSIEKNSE
In words: (§1) Agonist activity at human Adenosine A3 receptor transfected in CHO-K1 cells assessed as inhibition of forskolin-stimulated cAMP production after 30 mins by multimode microplate reader analysis. The experiment is classed as functional, cell-based. The essentials:
(§2)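 CHO-K1 cells are transiently transfected with receptor (2 µg DNA, FuGene 6) and harvested at 48 h. They are co-incubated with 10 µM forskolin and ligand (10 pM to 1 µM) for 30 min at room temperature. cAMP is measured by LANCE kit. Data are expressed as % of the 10 µM forskolin response.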

For experiment [6], the target named is T3, Adenosine receptor A1 (Homo sapiens). The source holds these as a separate data set.
Experiment [7] deals with T5, Adenosine receptor A1 (Homo sapiens, UniProt P30542).
T5 sequence (P30542 whole entry): T3 sequence (whole entry)
In words: Agonist activity at human Adenosine A1 receptor transfected in CHO-K1 cells assessed as inhibition of forskolin-stimulated cAMP production after 30 mins by multimode microplate reader analysis. The experiment is classed as functional, cell-based. A general note: Changes in cAMP serve as a functional read-out for many G protein-coupled receptors.

The target in experiment [8] is T2, Adenosine receptor A2a. The source holds these as a separate data set.
For experiment [9], the target named is T5, Adenosine receptor A1. In words: Agonist activity at human Adenosine A1 receptor expressed in yeast cells coexpressed with chimeric GPA1/Galphai1 after 16 hrs by beta galactosidase reporter gene assay. The experiment is classed as cell-based. (Reporter assays use an easily measured gene product as a stand-in for the process of interest.)
Experiment [10] concerns the target T1, Adenosine receptor A2b (Homo sapiens). In words: Agonist activity at human Adenosine A2B receptor expressed in yeast cells coexpressed with chimeric GPA1/Galphas after 16 hrs by beta-galactosidase reporter gene assay relative to NECA. The experiment is classed as cell-based. In a few lines:
(§3)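 Yeast (Δfar1, FUS1-lacZ) express A2BR from the GAPDH promoter alongside Gpa1p/Gαs chimera. The OD600 is 0.02 and compound is added in 1% v/v DMSO for 16 h at 30°C. β-Galactosidase is read with ONPG at OD430, normalised as (OD430−OD620)/OD620. […] Three-parameter logistic fit gives EC50 and Emax. Data are from 5-8 independent experiments.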

Experiment [11] addresses T2, Adenosine receptor A2a. In words: Agonist activity at human Adenosine A2A receptor expressed in yeast cells coexpressed with chimeric GPA1/Galphas after 16 hrs by beta-galactosidase reporter gene assay. The experiment is classed as cell-based.
For experiment [12], the target named is T6, Adenosine receptor A3 (Homo sapiens) (UniProt P0DMS8).
T6 sequence (whole entry): T4 sequence (P0DMS8 whole entry)
In words: Agonist activity at human Adenosine A3 receptor transfected in CHO-K1 cells assessed as inhibition of forskolin-stimulated cAMP production after 30 mins by multimode microplate reader analysis relative to total forskolin. More on the design: concentration or dose not given beside the values. The experiment is classed as functional, cell-based. In a few lines: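 CHO-K1 cells are transiently transfected with receptor (2 µg DNA, FuGene 6) and harvested at 48 h. Cells are resuspended in PBS with 0.1% BSA and 25 µM rolipram, at 2500 cells/well. They are co-incubated with 10 µM forskolin and ligand (10 pM to 1 µM) for 30 min at room temperature. cAMP is measured by LANCE kit. Data are expressed as % of the 10 µM forskolin response.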

Experiment [13] addresses T7, Adenosine receptor A2b (Homo sapiens, UniProt P29275).
T7 sequence (P29275 whole entry): T1 sequence (whole entry)
In words: (§4) Agonist activity at human Adenosine A2B receptor expressed in yeast cells coexpressed with chimeric GPA1/Galphas after 16 hrs by beta-galactosidase reporter gene assay. The experiment is classed as cell-based. The essentials:
(§5)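 Yeast (Δfar1, FUS1-lacZ) express A2BR from the GAPDH promoter alongside Gpa1p/Gαs chimera. The OD600 is 0.02 and compound is added in 1% v/v DMSO for 16 h at 30°C. β-Galactosidase is read with ONPG at OD430, normalised as (OD430−OD620)/OD620. Three-parameter logistic fit gives EC50 and Emax. Data are from 5-8 independent experiments.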

Experiment [14] concerns the target T2, Adenosine receptor A2a. In words: Agonist activity at human Adenosine A2A receptor expressed in yeast cells coexpressed with chimeric GPA1/Galphas at 100 uM after 16 hrs by beta-galactosidase reporter gene assay. The experiment is classed as cell-based. The essentials: (§6)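 Human receptor expressed from GAPDH promoter (p426-GPD) in Δfar1 FUS1-lacZ yeast with Gpa1p(1-467) carrying the 5 C-terminal Gα residues. Cells are grown overnight in SD-URA at 30°C, diluted 1:10 and grown 8 h. They are set to OD600 0.02 and given compound at 1% v/v DMSO for 16 h at 30°C. A2A strain is grown in SD-URA-HIS, with 5 mM 3-amino-triazole in treatment media. Read-out: ONPG, (OD430−OD620)/OD620.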

For experiment [15], the target named is T3, Adenosine receptor A1 (Homo sapiens). In words: Agonist activity at human Adenosine A1 receptor expressed in yeast cells coexpressed with chimeric GPA1/Galphai1 at 100 uM after 16 hrs by beta galactosidase reporter gene assay. The experiment is classed as cell-based. In a few lines: as §6
The target of experiment [16] is T5, Adenosine receptor A1. In words: Competitive antagonist activity at human Adenosine A1 receptor expressed in yeast cells after 16 hrs by LacZ reporter gene assay. The experiment is classed as cell-based. The note with it: read-out: pA2 (converted).
The target in experiment [17] is T1, Adenosine receptor A2b (Homo sapiens). In words: Agonist activity at human Adenosine A2B receptor expressed in yeast cells coexpressed with chimeric GPA1/Galphas at 100 µM after 16 hrs by beta-galactosidase reporter gene assay. The experiment is classed as cell-based. In a few lines: as §3
Experiment [18] addresses T6, Adenosine receptor A3 (Homo sapiens). The experiment is described as §1. The experiment is classed as functional, cell-based. In a few lines:
as §2

Experiment [19] concerns the target T1, Adenosine receptor A2b (Homo sapiens). The experiment is described as §4. The experiment is classed as cell-based. The essentials: as §5
In experiment [20] the target is T5, Adenosine receptor A1. In words: Displacement of [3H]CPX from human Adenosine A1 receptor expressed in DDT1MF-2 cells. The experiment is classed as cell-based. (In general: In a radioligand displacement assay an active substance lowers the binding of a labelled ligand.)
Experiment [21] deals with T5, Adenosine receptor A1. In words: Displacement of [3H]CPX from human Adenosine A1 receptor expressed in CHO cells. The experiment is classed as cell-based.

Structures are written as SMILES. Calls of active or inactive are those of the source. No cut-off for these calls is given here.

T2 sequence (P29274 whole entry): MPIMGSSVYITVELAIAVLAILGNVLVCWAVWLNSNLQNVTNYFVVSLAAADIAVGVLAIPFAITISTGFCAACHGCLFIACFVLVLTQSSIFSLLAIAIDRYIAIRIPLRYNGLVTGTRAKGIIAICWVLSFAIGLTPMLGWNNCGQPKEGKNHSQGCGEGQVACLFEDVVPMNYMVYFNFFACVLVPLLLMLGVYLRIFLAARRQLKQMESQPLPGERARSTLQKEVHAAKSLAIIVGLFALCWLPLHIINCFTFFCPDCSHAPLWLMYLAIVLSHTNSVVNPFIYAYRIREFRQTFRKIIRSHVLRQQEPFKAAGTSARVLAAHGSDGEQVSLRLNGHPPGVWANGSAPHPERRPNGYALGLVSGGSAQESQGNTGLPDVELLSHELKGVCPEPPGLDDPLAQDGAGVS

In general, IC50 refers to the concentration at which inhibition is half-maximal. As a reminder, the EC50 is the concentration giving half of the maximal effect. What is called Emax is the size of the effect at its maximum, as opposed to the concentration needed. As to `CCNC(=O)[C@H]1O[C@@H](n2cnc3c(N[C@@H]4CCC[C@H]4O)ncnc32)[C@H](O)[C@@H]1O`, the log(activity) in experiment [1] is -0.2; in experiment [2], 0.3; in [6], 1.6. Further, the values for the pKA in [3], in [4] and in experiment [8] were 4.8, 4.2 and 4.6, respectively. In addition, the IC50 was 2.29 nM in experiment [5] and 6.17 nM in [7]. For the same compound, the EC50 is 316 nM in experiment [9], 5.75 µM in experiment [11] and 331 µM in experiment [13]. For the same compound, in [10], the Emax amounted to 49.2%. Also, the Activity in experiment [12] is -37.9%.
As for `O[C@@H]1[C@H](O)[C@@H](CSc2ccccc2F)O[C@H]1n1cnc2c(N[C@@H]3CCC[C@H]3OCc3ccccc3)ncnc21`, the pKA entry in experiment [3], in experiment [4] and in experiment [8] was “inactive” in each case. In addition, the outcome in [14], in experiment [15] and in [17] was inactive. Besides, in [16], the Kb is 398 nM.
Consider `CCNC(=O)[C@H]1O[C@@H](n2cnc3c(NC4C5CC6CC(C5)CC4C6)ncnc32)[C@H](O)[C@@H]1O` (some centres undefined), for which the pKA in experiment [3] came to 2.4. The pKA entry in [4] and in [8] was “inactive” throughout. In addition, in experiment [18], the pIC50 result was “inactive”. For the same compound, the log(activity) in experiment [6] is 2.4. In experiment [7], the IC50 is 0.398 nM. The same compound gave an EC50 in experiment [9] of 15800 nM. Further, the Emax result in [10] is “inactive”. The pEC50 entry in [11] and in [19] was “inactive” in each case. Besides, in experiment [12], the result was inactive.
One may read the Ki as the dissociation constant of the complex between target and ligand, obtained from inhibition or displacement. With `O[C@@H]1[C@H](O)[C@@H](CSc2ccccc2F)O[C@H]1n1cnc2c(N[C@@H]3CCC[C@H]3O)ncnc21` [GS-9667], the pKA result in experiment [3], in experiment [4] and in experiment [8] was “inactive” throughout. In addition, the outcome in experiment [14], in experiment [15] and in experiment [17] was inactive. In addition, the results for the inhibition constant (Ki) in [20] and in experiment [21] were 113 nM and 1100 nM, respectively. Moreover, the Kb in experiment [16] was 5010 nM.
Consider `CCNC(=O)[C@H]1O[C@@H](n2cnc3c(NC45CC6CC(CC(C6)C4)C5)ncnc32)[C@H](O)[C@@H]1O`, for which the pKA in [3] worked out at 4.2. Besides, the pKA result in [4] and in [8] was “inactive” each time. Further, the pIC50 result in experiment [18] was “inactive”. The compound further showed a log(activity) in [6] of 1.2. The IC50 in experiment [7] was 2.88 nM. For the same compound, it took 3980 nM to reach a half-maximal effect in experiment [9] (EC50). In [10], the Emax entry was “inactive”. Besides, the pEC50 entry in [11] and in experiment [19] was “inactive” in each case. The result in experiment [12] was inactive.
Turning to `CCNC(=O)[C@H]1O[C@@H](n2cnc3c(N[C@@H]4CCC[C@H]4OCc4ccccc4)ncnc32)[C@H](O)[C@@H]1O`, the log(activity) in experiment [1] was determined as 0.1; in [2] it was 0.5; in experiment [6] it was 1.6. In addition, the pKA in experiment [3] worked out at 4.3; in experiment [4], 3.5; in experiment [8] it was 3.9. Besides, the IC50 was 269 nM in experiment [5] and 0.0295 nM in experiment [7]. In addition, the figures for the EC50 in experiment [9], in experiment [11] and in experiment [13] were 1000 nM, 15.8 µM and 126 µM, respectively. This compound showed an Emax in [10] of 32.2%. In addition, in experiment [12], the Activity is -38%.
